Test results: ChEMBL document CHEMBL1143018, “Synthesis and activity studies of analogues of the rat selective toxicant norbormide” (Bioorg Med Chem, 2007)
The source made the active and inactive calls. The calls are words filed in the database; no cut-off is given here.

Experiments:
Liver [1] = assay: Stimulation of mitochondrial permeability transition measured by Ca2+ retention capacity of Wistar Albino rat liver mitochondria at 50 uM; format: functional
How it was run: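 Liver mitochondria from Albino Wistar rats, isolated by differential centrifugation and suspended in Tris/HCl pH 7.4 with 0.25 M sucrose and 0.1 mM EGTA. Only preparations with RCR ≥ 3.0 (Clark electrode, succinate, 25 °C) were used. MPT was induced by Ca2+ at 25 °C in medium of 200 mM sucrose, 10 mM Tris–MOPS, 10 µM EGTA–Tris, 1 mM Pi, 0.5 µg/mL oligomycin, 5 mM succinate, 2 µM rotenone, pH 7.4.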

[2] = Vasoconstriction effect in Wistar rat caudal artery; format: functional, tissue-based
How it was run: (§1)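 Endothelium-denuded rat caudal artery rings; denudation was confirmed by absence of carbamylcholine-induced relaxation. Cumulative concentration–response curves were run over 0.1–50 µM. Contractions were expressed as a percentage of the 90 mM KCl-induced contraction. Values are mean of at least 4 rings.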

Heart = assay: Coronaroconstriction in Wistar rat heart Langendorff preparations at 1 uM; format: functional, tissue-based
Liver [3] = assay: Stimulation of mitochondrial permeability transition measured by Ca2+ retention capacity of mouse liver mitochondria; format: functional
Rattus norvegicus [4] = assay: Toxicity in Wistar rat assessed as death at 20 mg/kg, ip after 1 hr; format: functional, organism-based; design: dose 20 mg/kg
[5] = Vasoconstriction effect in Wistar rat caudal artery relative to KCl; format: functional, tissue-based; how it was run: as §1
Aorta = assay: Vasodilation activity assessed as inhibition of KCl-induced contraction in Wistar rat aorta at 50 uM; format: functional
How it was run: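 Rat aortic rings were contracted with 90 mM KCl with and without a maximal concentration of compound. Inhibition was calculated as 100 × (C − AC)/C, where C and AC are the contractile effects in milligrams with KCl alone and with compound.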

Rattus norvegicus [6] = assay: Toxicity in Wistar rat assessed as death at 40 mg/kg, ip after 1 hr; format: functional, organism-based; design: dose 40 mg/kg
How it was run: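 Four male Wistar rats (150–250 g) per compound. Drug was dissolved in DMSO at 40 mg/kg and injected intraperitoneally. Animals were kept in a quiet room and watched every 15 min for early signs of toxicity. Four rats given solvent alone served as controls.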

| EC50 [2] [µM] | Compound | Activity (Heart) | Activity (Rattus norvegicus [4]) | Activity [5] [%] | inhibition at 50 µM (Aorta) [%] | other results |
| --- | --- | --- | --- | --- | --- | --- |
| 11 | C=C(c1ccccc1)c1ccccn1 | inactive | Not toxic | 185 |  | Activity (Liver [1]): Active; Activity (Liver [3]): inactive |
|  | O=C1NC(=O)C2C3OC(C=C3C(O)(c3ccccc3)c3ccccn3)C12 (stereo not given) | inactive |  |  |  |  |
| 4.2 | O=C1NC(=O)[C@H]2C3C(C(O)(c4ccccc4)c4ccccn4)=CC(C3=C(c3ccccc3)c3ccccc3)[C@@H]12 (stereo not given in full) | Active |  | 185 | 42 | Activity (Rattus norvegicus [6]): Toxic |
|  | O=C1NC(=O)[C@H]2C3CC(C=C3C(O)(c3ccccc3)c3ccccn3)[C@@H]12 (stereo not given in full) | inactive |  |  |  |  |
|  | O=C1NC(=O)[C@H]2C3C=CC(C3)[C@@H]12 | inactive |  |  |  |  |
|  | O=C1CCC(=O)N1 | inactive |  |  |  |  |
|  | OC(C1=CC2CCC1C2)(c1ccccc1)c1ccccn1 (mixture of isomers) | inactive | Not toxic |  | 69 |  |
|  | O=C1NC(=O)[C@H]2C3C=C(C(O)(c4ccccc4)c4ccccn4)C(C3=C(c3ccccc3)c3ccccc3)[C@@H]12 (stereo not given in full) | inactive |  |  | 31 |  |
| 1 | O=C1NC(=O)C2C3C(C(O)(c4ccccc4)c4ccccn4)=CC(/C3=C(/c3ccccc3)c3ccccn3)C12 (stereo not given) | Active | Toxic | 209 | 64 |  |
|  | OC(C1=CC2CCC1/C2=C(\c1ccccc1)c1ccccn1)(c1ccccc1)c1ccccn1 (mixture of isomers) | inactive | Not toxic |  | 60 |  |
| 7.8 | O=C1NC(=O)C2C3C=CC(C3=C(c3ccccc3)c3ccccn3)C12 (stereo not given) | inactive | Not toxic | 193 |  | Activity (Liver [1]): Active |
|  | CC(O)(c1ccccc1)c1ccccn1 (stereo not given) | inactive |  |  |  |  |
|  | O=C1NC(=O)[C@H]2C3C=C(C(O)(c4ccccc4)c4ccccn4)C(C3)[C@@H]12 (stereo not given in full) | inactive |  |  |  |  |
